# Rows were chosen to be rich in hits. Some 2.6% of all compounds tested hit in one or more screens of this group.
# VIM-2 inhibitor = VIM-2 metallo-beta-lactamase inhibitors, primary screen, biochemical, epi-absorbance readout, Pseudomonas aeruginosa enzyme; purified VIM-2, nitrocefin hydrolysis, epi-absorbance fluorescence; inhibition, % at 5.6 µM; 0.89% of 290,000 active;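 active = inhibition above the mean of all tested compounds plus 3 SD, cutoff set per screening run, cut at about 7.5% in these data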;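 also: red hydrolysis product quenches plate fluorescence so inhibitors raise well fluorescence; 0% = enzyme with DMSO and 100% = DMSO without enzyme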
# IMP-1 inhibitor = IMP-1 metallo-beta-lactamase inhibitors, primary screen, biochemical, epi-absorbance readout, Pseudomonas aeruginosa enzyme | metallo-beta-lactamase IMP-1 (Pseudomonas aeruginosa) | purified IMP-1, nitrocefin hydrolysis, epi-absorbance fluorescence | inhibition, % at 5.6 µM | 0.45% of 290,000 active;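 active = inhibition above the mean plus 3 SD of all compounds in the same screening run, cut at about 4.5% in these data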;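 also: 0% = IMP-1 with DMSO and 100% = DMSO wells lacking enzyme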
#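 Test system: recombinant IMP-1 enzyme, purified / Medium: HEPES buffer pH 7.1 with ZnSO4 and Brij 35 / Doses: single dose, 5.6 µM / Times: 25 °C, 15 min preincubation, 25 min reaction / Detection: Epi-absorbance via hydrolysed-nitrocefin quenching of white-plate fluorescence, 480/530 nm, EDTA stop / Evaluation: percent inhibition from optical density relative to buffer-blank wells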
# ASAP1 inh = inhibitors of human ASAP1 ArfGAP activity, primary screen, biochemical, fluorescence polarization; Arf-GAP with SH3 domain, ANK repeat and PH domain-containing protein 1 (Homo sapiens), …; ASAP1-stimulated ARF1 GTP hydrolysis, GDP FP detection; inhibition, % at 16.5 µM; 0.19% of 360,000 active; in the data active = inhibition above about 25%;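 also: 0% = vehicle with enzyme and substrate and 100% = no enzyme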
# Target sequence (Q9ULH1 325-724 limits assumed): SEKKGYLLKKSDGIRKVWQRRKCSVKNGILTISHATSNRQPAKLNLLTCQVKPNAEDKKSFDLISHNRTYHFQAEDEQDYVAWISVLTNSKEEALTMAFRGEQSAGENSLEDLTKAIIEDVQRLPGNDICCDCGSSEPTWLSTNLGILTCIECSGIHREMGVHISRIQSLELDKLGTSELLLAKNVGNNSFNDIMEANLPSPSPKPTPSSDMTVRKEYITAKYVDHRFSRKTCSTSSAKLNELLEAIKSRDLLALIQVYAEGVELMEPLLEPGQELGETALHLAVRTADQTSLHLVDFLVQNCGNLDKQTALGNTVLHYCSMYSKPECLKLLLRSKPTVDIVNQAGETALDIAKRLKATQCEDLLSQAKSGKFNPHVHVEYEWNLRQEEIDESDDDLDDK
# Calb FLC = C. albicans growth inhibition with fluconazole, primary screen, CaCi-2 strain, Alamar Blue fluorescence; C. albicans CaCi-2 + fluconazole, 48 h; growth inhibition, % (test concentration not listed); 0.57% of 300,000 active;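 active = growth inhibition above about 58% in most replicates, limit read from the data, passing the limit was not always enough; inconclusive = exactly half the replicates above a set limit; inactive = most replicates below a set limit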;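 also: all wells also contain fluconazole at 8 µg/ml as a sub-toxic cotreatment; 0% = median of DMSO wells and 100% = median of geldanamycin control wells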
# PHOSPHO1 inh = PubChem AID 1565; recombinant PHOSPHO1, absorbance phosphatase assay; inhibition, % at 13.3 µM; 1.1% of 290,000 active; in the data active = inhibition above about 60%
# Target sequence (Q8TCT1 whole entry, looked up): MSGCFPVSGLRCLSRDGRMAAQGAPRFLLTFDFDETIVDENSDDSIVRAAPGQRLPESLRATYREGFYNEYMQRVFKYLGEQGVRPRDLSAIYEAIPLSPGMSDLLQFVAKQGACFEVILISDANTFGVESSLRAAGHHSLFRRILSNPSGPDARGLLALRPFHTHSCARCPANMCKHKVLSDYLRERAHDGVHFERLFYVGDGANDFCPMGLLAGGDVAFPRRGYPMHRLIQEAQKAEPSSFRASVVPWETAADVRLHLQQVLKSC
# ARFGAP1 inh = inhibitors of rat ARFGAP1 GAP activity, primary screen, biochemical, fluorescence polarization, GDP tracer | inhibition, % at 16.5 µM | ADP-ribosylation factor GTPase-activating protein 1 (Rattus norvegicus), Q62848 | Arfgap1-stimulated ARF1 GTP hydrolysis, GDP FP detection | 0.26% of 360,000 active;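 active = inhibition above a per-plate limit, mean inhibition of low control wells plus 3 SD, cut at about 25% in these data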;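 also: 0% = DMSO wells with enzyme and 100% = wells lacking Arfgap1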
#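 system = rat Arfgap1 catalytic domain, aa 1-136 | technique = FP, GDP Alexa 633 tracer displaced from anti-GDP antibody, 620/688 nm | compound = one concentration, 16.5 µM, DMSO 1.26% | medium = HEPES-based buffer, pH 7.5 | timing = compound-enzyme preincubation 20 min, reaction 120 min, detection 60 min, 25 °C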
# * = called active by the depositor; u = inconclusive; x = no result given.
SMILES,VIM-2 inhibitor,IMP-1 inhibitor,ASAP1 inh,Calb FLC,PHOSPHO1 inh,ARFGAP1 inh
CC1=CC(C)C2C(=O)N(CCC[N+](C)(C)C)C(=O)C2C1 (stereo unspecified),-2.8,-1.5,-26.9,-5.4,93.5*,5.9
O=C(N/N=C/c1c[nH]c2ccccc12)C1CC(=O)N(c2ccccc2)C1 (stereo unspecified),-1.3,-2.2,4.8,-11.0,72.9*,9.6
Cc1cc(-c2nn(C)c(=O)c3ccccc23)cc(C)c1O,9.2*,-1.1,16.2,-1.8,17.7,7.3
CCCc1cc(NCC2CCCO2)n2c(nc3ccccc32)c1C#N (stereo unspecified),8.7*,-0.5,-7.7,5.3,2.6,0.1
S=c1[nH]nc(-c2cc(-c3ccsc3)n[nH]2)n1-c1cccc2ccccc12,-3.7,-3.8,15.4,48.7,-73.8,-4.3
O=C(NCc1ccco1)c1cc2nc(-c3cccs3)cc(C(F)(F)F)n2n1,8.6*,-4.7,4.6,22.6,34.2,15.1
CN(CCC#N)c1ccc(/C=C(\C#N)c2ccccn2)cc1,3.5,25.1*,-3.1,4.5,-6.2,-1.4
Cc1ccc(Nc2cc(C)nn2-c2nc(C)cc(C)n2)cc1,7.8*,-7.3,-10.3,5.6,-4.1,-1.7
C=CCSc1nc(-c2ccc(OC)cc2)c(C#N)c(=O)n1CC=C,2.5,-2.6,-3.1,19.7,60.0*,1.5
COc1cnc(-c2ccccn2)nc1Oc1ccccc1,5.3,-2.5,8.5,18.9,16.2,3.6
Cc1nc2ccccc2c2oc(C(=O)N3CCC(N4CCCCC4)CC3)cc12,60.2*,0.2,x,x,-14.5,x
Cc1ccc(S(=O)(=O)NNC(=O)c2ccc(F)cc2)cc1,2.0,0.6,-2.5,20.0,44.0,4.5
O=C(CSCc1ccc(Cl)cc1)Nc1cc([N+](=O)[O-])ccc1O,-2.3,-2.4,6.2,90.5*,41.1,2.0
Cc1cc(C)n2cc(CSc3nc4ccccc4[nH]3)nc2n1,1.5,0.4,-3.2,-5.8,-6.0,-7.5
c1ccc(Cc2cnc(N3CCN(Cc4csc5ccccc45)CC3)nc2)cc1,x,x,-9.8,x,x,11.8
O=C(O)c1ccccc1NS(=O)(=O)c1cccc(C(F)(F)F)c1,0.9,-4.0,-10.9,-11.0,-10.7,8.1
O=C1c2ccccc2S(=O)(=O)N1CC(O)COc1ccc(Br)cc1 (stereo unspecified),-0.2,5.3*,-6.0,47.7,-2.9,1.9
COc1ccc(N(C(=O)c2cc3ccccc3oc2=O)C2C=CS(=O)(=O)C2)cc1 (stereo unspecified),-0.9,-2.1,-1.9,2.5,60.9*,-5.2
CCc1n[nH]c(=S)n1/N=C/c1cc(OC)cc([N+](=O)[O-])c1O,-0.8,4.6*,-7.5,34.6,-102.8,-6.2
Cc1cccc(C)c1NC(=O)C1(C)CN(S(C)(=O)=O)CC(=O)N1CCCn1ccnc1 (stereo unspecified),x,x,8.1,x,x,-2.0
CCN(CC)C(=O)C1=C(C)N(CCCOC)C(=O)C(CC(=O)NCCCCc2ccccc2)C1 (stereo unspecified),x,x,-1.2,x,x,-5.2
CC(C)C1=CC2C3C(C(C(C)C)=CC(=O)[C@@]3(C)O)C1C(=O)C2(C)O (stereo partly specified),x,x,-6.9,x,x,11.7
CCSc1nnc(NC(=O)C2Cc3ccccc3CN2C(=O)c2ccco2)s1 (stereo unspecified),-4.0,-3.2,4.9,2.5,61.0*,9.0
CC1(C(=O)Nc2cnc3ccccc3c2)CCN1C(=O)C/C=C/c1ccccc1 (stereo unspecified),x,x,-3.5,x,x,9.2
Cc1ccc(S(=O)(=O)Nc2ccc(Nc3nccn4c(-c5ccc6ccccc6c5)cnc34)cc2)cc1,x,x,-4.2,x,x,8.0
SMILES,VIM-2 inhibitor,IMP-1 inhibitor,ASAP1 inh,Calb FLC,PHOSPHO1 inh,ARFGAP1 inh
CC(=O)N1N=C(c2ccncc2)OC12CCCCC2,-3.8,-2.1,-1.5,-5.4,62.3*,-5.2
COc1ccc(Nc2nc(-c3sc(N)nc3C)cs2)cc1,-2.9,-4.2,11.3,u,68.3*,-2.3
Cc1ccc(C(=O)N2CCC3(CC2)Oc2ccc(Cl)cc2C(=O)C32CC(c3cccnc3)=NO2)s1 (stereo unspecified),x,x,5.4,40.5,34.3,-0.2
CCOC(=O)CC1(C)Oc2ccccc2N1S(=O)(=O)c1ccc(C)cc1 (stereo unspecified),x,x,-5.1,x,x,10.5
COCCCNC(=O)c1cc2c(-c3cccc(OC)c3)nn(C)c2s1,3.2,-0.9,13.7,10.8,14.0,12.1
COc1ccc(N2C(=O)c3ccccc3NC(=O)C2C(=O)Nc2ccc(N3CCOCC3)cc2)cc1 (stereo unspecified),x,x,-2.0,x,x,2.2
COC1OC(COCc2ccccc2)C2OC(C)(C)OC2C1O (stereo unspecified),x,x,6.0,x,x,-11.2
Nc1ncnc2c1ncn2[C@@H]1O[C@H](C(=O)N[C@@H](CCc2ccccc2)C(=O)N2CCN(C(=O)C(F)(F)F)CC2)[C@@H](O)[C@H]1O,x,x,-10.7,x,x,2.3
O=C(c1ccccc1)C12COc3ccccc3C1ON=C2c1ccccc1 (stereo unspecified),x,x,-14.2,x,x,6.5
Cc1sc2ncnc(NCC(O)c3ccccc3)c2c1C (stereo unspecified),4.6,1.0,9.8,-9.9,46.2,16.2
Cc1cccc(OCc2n[nH]c(=S)o2)c1,-2.7,-5.2,-5.7,39.0,97.5*,16.4
Cc1cccc(N2CCN(C(=O)CCS(=O)(=O)c3ccc4c(c3)oc(=O)n4C)CC2)c1C,-0.4,2.0,-11.9,7.6,38.5,9.0
CCCCNS(=O)(=O)c1ccc2nc(SCC(=O)Nc3sccc3C#N)[nH]c2c1,1.6,1.2,26.6*,3.7,14.1,23.3
Cc1cc(Br)cn2c(Cc3cccc(Cl)c3)c(C3CCCCC3)nc12,x,x,-4.7,x,x,13.5
COc1ccc(/C=N/NC(=O)c2nn(-c3ccccc3)c(=O)c3c(N)scc23)cc1,-3.9,-4.1,1.8,34.1,3.4,14.5
Cc1ccccc1CSc1nnc([C@@H]2CCCN2)o1,-0.3,5.7*,5.2,-11.7,16.0,7.7
COc1ccc(-c2n[nH]c(=S)n2/N=C/C=C/c2ccccc2OC)cc1,-3.3,-0.9,19.0,-9.6,-4.5,-9.5
CCOC(=O)C1CCCN(C(=O)/C(=C/c2ccco2)NC(=O)c2ccccc2)C1 (stereo unspecified),1.5,5.2*,7.4,13.3,18.4,8.1
CN1CCN(c2ccc(NC(=O)c3cc([N+](=O)[O-])ccc3N3CCOCC3)cc2)CC1,12.2*,-2.4,3.0,1.8,x,14.1
O=C(N[C@H](Cc1ccccc1)C(=O)NC1CCCCC1)[C@H]1O[C@@H](n2ccc(=O)[nH]c2=O)[C@H](O)[C@@H]1O,x,x,-4.0,x,x,5.5
Cc1cccc(-c2n[nH]c(=S)n2Cc2ccccc2)c1,-2.1,-1.5,-0.1,2.9,3.4,-4.6
CN(C)C1CN(Cc2cn(Cc3ccc(C(F)(F)F)cc3)nn2)S(=O)(=O)C1 (stereo unspecified),x,x,-2.3,x,x,-2.8

# High-throughput results: PubChem, several laboratories
